From PubChem BioAssay
Most compounds without a hit are left out; they make up all but 2% or so of the library.
ARFGAP1 inh: inhibitors of rat ARFGAP1; Q62848; 0.26% of 360,000 active; inhibition, % at 16.5 µM; Arfgap1-stimulated ARF1 GTP hydrolysis, GDP FP detection;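 active = inhibition above a per-plate limit, mean inhibition of low control wells plus 3 SD, cut at about 25% in these data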
Target sequence (Q62848 1-136 limits assumed): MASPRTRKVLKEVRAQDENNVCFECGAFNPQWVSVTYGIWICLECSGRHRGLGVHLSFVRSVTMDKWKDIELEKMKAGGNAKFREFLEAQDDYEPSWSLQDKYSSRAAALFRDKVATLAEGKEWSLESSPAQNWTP
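Assay system: Rat Arfgap1 GAP domain (His6, aa 1-136), purified enzyme | Buffer or medium: HEPES 25 mM pH 7.5, NaCl 150 mM, MgCl2, DTT | Schedule: GTP hydrolysis reaction 2 h at 25 °C | Signal: FP of antibody-bound GDP Alexa 633 tracer, ex 620/em 688 nm | Measure: Percent inhibition of Arfgap1-stimulated GTP hydrolysis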
ASAP1 GAP inh: inhibitors of human ASAP1 ArfGAP activity; AID 624377; Q9ULH1; ASAP1-stimulated ARF1 GTP hydrolysis, GDP FP detection; 0.19% of 360,000 active; inhibition, % at 16.5 µM
LEDGF integ inh: blocks HIV-1 LEDGF/p75-dependent DNA integration | TR-FRET IN-LEDGF/p75 DNA integration, Eu/Cy5 | inhibition, % at 3.7 µM | 0.64% of 370,000 active;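 active = inhibition above the screen-wide mean plus 3 SD, cut at about 13% in these data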;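 also: signal is the Cy5 over europium emission ratio at 671 and 618 nm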
TDP2 inh: blocks human TDP2 phosphodiesterase activity. recombinant TDP2, T5PNP hydrolysis, p-nitrophenol absorbance 415 nm. inhibition, % at 12.8 µM. 0.34% of 370,000 active. AID 720702;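 active = inhibition above the mean of all tested compounds plus 3 SD, set per campaign, cut at about 25% in these data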
Target sequence (O95551 whole entry, looked up): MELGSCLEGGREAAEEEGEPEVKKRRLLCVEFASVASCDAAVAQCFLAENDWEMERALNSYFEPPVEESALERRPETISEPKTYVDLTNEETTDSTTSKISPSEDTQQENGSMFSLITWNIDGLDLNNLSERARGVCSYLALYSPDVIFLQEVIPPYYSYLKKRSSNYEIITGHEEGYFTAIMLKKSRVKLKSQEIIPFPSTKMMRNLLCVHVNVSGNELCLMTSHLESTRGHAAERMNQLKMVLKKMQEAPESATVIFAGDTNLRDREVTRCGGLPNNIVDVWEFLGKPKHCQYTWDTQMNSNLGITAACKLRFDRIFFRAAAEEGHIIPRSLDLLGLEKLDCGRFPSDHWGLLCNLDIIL
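System – recombinant human TDP2 · Quantity – TDP2 enzyme at 120 nM final · Doses – single concentration, 12.8 µM nominal, with 1% DMSO · Incubation – 2 h at 37 °C · Measured by – epi absorbance of p-nitrophenol freed from T5PNP by hydrolysis · Read-out – % inhibition relative to enzyme-containing and enzyme-free wells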
UHRF1 binding: UHRF1 methyl-DNA binding inhibition; Q96T88; AID 687016; 0.75% of 370,000 active; inhibition, % at 4.4 µM; UHRF1 binding to methylated oligo, TR-FRET; in the data active = inhibition above about 21%;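 also: UHRF1 SRA domain binding a hemimethylated CpG hairpin DNA probe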
MBD2 inh: MBD2-methylated oligo binding inhibition; Q9UBB5; TR-FRET, MBD2 binding to methylated oligonucleotide; inhibition, % at 4.4 µM; 0.31% of 370,000 active; AID 686964; in the data active = inhibition above about 13%
ASAP1 GAP conf: confirmation of human ASAP1 inhibitors. shares compounds with ASAP1 GAP inh. ASAP1-stimulated Arf1 GTPase, GDP fluorescence polarization. inhibition, % at 16.5 µM. 37% of 620 active. AID 624431;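 active = mean inhibition over triplicates exceeds the hit threshold derived for the earlier primary screening run, cut at about 25% in these data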
ARFGAP1 confirm: confirmation of rat ARFGAP1 inhibitors. ARFGAP1-stimulated ARF1 GTP hydrolysis, GDP tracer FP. 30% of 890 active. inhibition, % at 16.5 µM. shares compounds with ARFGAP1 inh;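 active = average inhibition over triplicates above the hit cutoff set in the earlier primary screen, cut at about 25% in these data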
TDP2 inh conf: human TDP2 inhibition, confirmation; inhibition, % at 12.8 µM; 22% of 1,100 active; shares compounds with TDP2 inh; recombinant human TDP2, absorbance read-out
IN multimer act: activates HIV-1 integrase multimerization in LEDGF counter-screen. shares compounds with LEDGF integ inh. TR-FRET HIV-1 integrase multimerization, biochemical. activation, % at 7.7 µM. 17% of 2,000 active. AID 1053131; in the data active = activation above about 8.9%
TRFRET interf: TR-FRET optical interference, LEDGF/p75 integration counter-screen. AID 1053135. TR-FRET optical interference counterscreen, HIV-1 IN multimerization. inhibition, % at 7.7 µM. 2,000 tested, under 10 active. shares compounds with LEDGF integ inh;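 active = inhibition above the mean over all tested compounds plus 3 SD, which no compound reached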
IN-LEDGF confirm: LEDGF/p75-dependent HIV-1 integration inhibition, confirmation; inhibition, % at 3.7 µM; TR-FRET LEDGF/p75-dependent HIV-1 integration, biochemical; 36% of 2,000 active; shares compounds with LEDGF integ inh; in the data active = inhibition above about 14%
Large screens that a line does not name were inactive (follow-up assays come after a bar, where shown). Rule as the data show it, unless noted: active = inhibition above about 25%; inactive = the rest.

Cc1cc(NC(=O)c2ccc(NS(=O)(=O)c3ccc(C)c(C)c3)cc2)no1	none (no result: ARFGAP1 inh, ASAP1 GAP inh)
O=C(COC(=O)/C=C/c1ccc2ccccc2n1)NNC(=O)c1ccccc1	ARFGAP1 inh 49 | ARFGAP1 confirm inactive
O=c1cc(-c2ccc(O)c(O)c2)oc2c1ccc1ccccc12	ASAP1 GAP inh 25, LEDGF integ inh 51 | ASAP1 GAP conf inactive | IN multimer act inactive | TRFRET interf inactive | IN-LEDGF confirm 68
O=S1(=O)c2ccc(Br)cc2OC[C@@H](Cc2ccccc2)N1Cc1cn(Cc2ccc(F)cc2)nn1	none (no result: ARFGAP1 inh, ASAP1 GAP inh)
COC(=O)[C@H](C)NC(=O)c1cc2c(cn1)[nH]c1ccccc12	none
CN1c2ccsc2/C(=N/Nc2ccccc2)CS1(=O)=O	ARFGAP1 inh 29, UHRF1 binding 24 | ARFGAP1 confirm inactive
CC(=O)c1cccc(-c2ccc3c(=O)[nH]c(Nc4ccccc4)cc3c2)c1	ARFGAP1 inh 30, ASAP1 GAP inh 53, LEDGF integ inh 21, TDP2 inh 57 | ASAP1 GAP conf 39 | ARFGAP1 confirm 26 | TDP2 inh conf 52 | IN multimer act inactive | TRFRET interf inactive | IN-LEDGF confirm 71
O=C(CCN1CCCCC1)NCNC(=O)CCN1CCCCC1	none
COc1ccc(Cc2nnc(NC(=O)Nc3cccc(OC)c3)s2)cc1	none
CN(C)c1ccc(-c2[nH][nH]c(=O)c2NC(=O)c2ccc3ccccc3n2)cc1	ASAP1 GAP inh 36, LEDGF integ inh 31, TDP2 inh 90 | ASAP1 GAP conf inactive | IN multimer act inactive | TRFRET interf inactive | IN-LEDGF confirm 19
CCOC(=O)[C@]12CCCC3=C1N(CCC3)C(=O)[C@@H](CC(=O)NCC1CCCCC1)C2	none (no result: ARFGAP1 inh, ASAP1 GAP inh)
O=C(NCC(c1ccccc1)c1ccccc1)[C@H](Cc1c[nH]c2ccccc12)NC1(C(=O)NC2CCCCC2)CCCCCC1	none (no result: ARFGAP1 inh, ASAP1 GAP inh)
O=C(O)c1cc([N+](=O)[O-])ccc1NCCO	none
COc1ccc(/C=C2\C(=O)NC(=O)c3ccccc32)cc1OC	ARFGAP1 inh 33, ASAP1 GAP inh 44, LEDGF integ inh 30, TDP2 inh 63 | ASAP1 GAP conf 41 | ARFGAP1 confirm inactive | IN multimer act 16 | TRFRET interf inactive | IN-LEDGF confirm 65
COc1ccc(OC)c(Nc2cc3ccccc3c(=O)[nH]2)c1	ARFGAP1 inh 27, ASAP1 GAP inh 30, LEDGF integ inh 17, TDP2 inh 68 | ASAP1 GAP conf inactive | ARFGAP1 confirm inactive | TDP2 inh conf 61 | IN multimer act inactive | TRFRET interf inactive | IN-LEDGF confirm 65
Cc1cc(NC2=CC(=O)C(=O)c3ccccc32)no1	ASAP1 GAP inh 29, LEDGF integ inh 16, TDP2 inh 29 | ASAP1 GAP conf inactive | TDP2 inh conf 69 | IN multimer act inactive | TRFRET interf inactive | IN-LEDGF confirm 52
CC12CCC(C(=O)N(CCCCN3CCN(Cc4ccccc4)CC3)C1=O)C2(C)C (centres undefined)	none
Cc1ccc(S(=O)(=O)NCCCc2ccc3c(c2)[C@]2(CCC[C@@H](OCc4ccccc4)[C@@H]2NC(=O)CCc2ccccc2)C(=O)N3Cc2ccccc2)cc1	none (no result: ARFGAP1 inh, ASAP1 GAP inh)
O=C(Nc1ccnn1C1CCN(C(=O)c2c(F)cccc2F)CC1)C1CC1	none
COC(=O)[C@]12C[C@H](CC(=O)N3CCCC3)C(=O)N(CCc3ccc(OC)c(OC)c3)C1=C[C@H](C1CCCC1)O[C@@H]2C	none (no result: ARFGAP1 inh, ASAP1 GAP inh)
CC1(C)CC(=O)C=C(NCCN2CCN(C(=O)Nc3ccc(Cl)cc3)CC2)C1	ARFGAP1 inh 33 | ARFGAP1 confirm inactive
CCN(CC)c1ccc(C(=C2C=CC(=[N+](CC)CC)C=C2)c2ccc(N(CC)CC)cc2)cc1	ARFGAP1 inh 36 | ARFGAP1 confirm inactive
CC(C)N(C(=O)Nc1ccc2nsnc2c1)C(C)C	ASAP1 GAP inh 41, LEDGF integ inh 51, TDP2 inh 88 | ASAP1 GAP conf inactive | TDP2 inh conf 61 | IN multimer act inactive | TRFRET interf inactive | IN-LEDGF confirm 75
COc1ccccc1Nc1cc2cc(Br)ccc2c(=O)[nH]1	ARFGAP1 inh 31, ASAP1 GAP inh 39, LEDGF integ inh 21, TDP2 inh 63 | ASAP1 GAP conf 34 | ARFGAP1 confirm inactive | TDP2 inh conf 57 | IN multimer act inactive | TRFRET interf inactive | IN-LEDGF confirm 73
CC(CCN1CCC(C(O)(c2ccccc2)c2ccccc2)CC1)Oc1cccc(F)c1 (centres undefined)	none (no result: ARFGAP1 inh, ASAP1 GAP inh)
O=C1C(O)=C(O)C(=O)c2ccccc21	ASAP1 GAP inh 30, LEDGF integ inh 16, TDP2 inh 57 | ASAP1 GAP conf inactive | TDP2 inh conf 72 | IN multimer act inactive | TRFRET interf inactive | IN-LEDGF confirm 41
CCC[C@H]1OC(=O)[C@@H]2CCCN2C(=O)[C@H]([C@H](C)Cc2ccccc2)NC(=O)[C@@H]2CCCN2C(=O)[C@@H]2CCCN2C(=O)[C@H](C(C)C)OC(=O)[C@@H]2CCCN2C(=O)[C@H](C(C)C)NC(=O)C1(C)C	none (no result: ARFGAP1 inh, ASAP1 GAP inh)
O=c1[nH]c(Nc2ccccc2)cc2cc(Br)ccc12	ASAP1 GAP inh 36, LEDGF integ inh 35, TDP2 inh 83 | ASAP1 GAP conf inactive | TDP2 inh conf 58 | IN multimer act inactive | TRFRET interf inactive | IN-LEDGF confirm 58
C=CCOC(=O)c1ccc(N2CCN(c3ccccc3)CC2)nc1	ARFGAP1 inh 40 | ARFGAP1 confirm inactive
CCOc1ccc(-n2c(SCC(=O)Nc3ccc(Oc4ccccc4)cc3)nnc2-c2ccncc2)cc1	none (no result: ARFGAP1 inh, ASAP1 GAP inh)
COc1ccc(NC(=S)Nc2ccc3nsnc3c2)cc1	ASAP1 GAP inh 33, LEDGF integ inh 52, TDP2 inh 76 | ASAP1 GAP conf inactive | TDP2 inh conf 80 | IN multimer act 16 | TRFRET interf inactive | IN-LEDGF confirm 74
O=C(O)C1Nc2c(O)cccc2C2C=CCC12 (centres undefined)	ASAP1 GAP inh 26, LEDGF integ inh 70, UHRF1 binding 74, MBD2 inh 37 | ASAP1 GAP conf inactive | IN multimer act 8.9 | TRFRET interf inactive | IN-LEDGF confirm 77
